Converted amounts (≈) assume the structure as drawn. The source made the active and inactive calls. No cut-off for these calls is given here.
Key:
[1] = system: Staphylococcus aureus; assay: Antibacterial activity against methicillin-resistant Staphylococcus aureus clinical isolate 2 assessed as bacterial growth inhibition incubated for 16 hrs by CLSI based broth microdilution method; format: functional
[2] = system: Staphylococcus aureus; assay: Antibacterial activity against Staphylococcus aureus clinical isolate 129 assessed as bacterial growth inhibition incubated for 16 hrs by CLSI based broth microdilution method; format: functional
[3] = system: Staphylococcus epidermidis; assay: Antibacterial activity against Staphylococcus epidermidis clinical isolate CL-1 assessed as bacterial growth inhibition incubated for 16 hrs by CLSI based broth microdilution method; format: functional
[4] = system: Staphylococcus aureus; assay: Antibacterial activity against Staphylococcus aureus clinical isolate 138 assessed as bacterial growth inhibition incubated for 16 hrs by CLSI based broth microdilution method; format: functional
[5] = system: Staphylococcus aureus; assay: Antibacterial activity against Staphylococcus aureus clinical isolate 147 assessed as bacterial growth inhibition incubated for 16 hrs by CLSI based broth microdilution method; format: functional
[6] = system: Staphylococcus aureus; assay: Antibacterial activity against Staphylococcus aureus clinical isolate 156 assessed as bacterial growth inhibition incubated for 16 hrs by CLSI based broth microdilution method; format: functional
[7] = system: Staphylococcus aureus; assay: Antibacterial activity against methicillin-resistant Staphylococcus aureus clinical isolate 1 assessed as bacterial growth inhibition incubated for 16 hrs by CLSI based broth microdilution method; format: functional
[8] = system: Staphylococcus aureus; assay: Antibacterial activity against methicillin-resistant Staphylococcus aureus 1707 assessed as zone of inhibition at 10 mM incubated for 16 hrs by agar diffusion assay; format: functional
How it was run: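 Modified Kirby-Bauer disk diffusion. 100 µL MRSA 1707 inoculum (OD₆₀₀ 0.7, ~10⁸ CFU) spread on LB agar and left 30 min. 10 µL of 10 mM DMSO compound solution then pipetted onto the plate. Incubation 16 h at 37 °C; zone of inhibition area (cm²) measured. Three independent experiments.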

[9] = system: Staphylococcus epidermidis; assay: Antibacterial activity against Staphylococcus epidermidis 12228 assessed as bacterial growth inhibition incubated for 16 hrs by CLSI based broth microdilution method; format: functional
How it was run: (§1)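 CLSI broth microdilution in LB: eleven 2-fold serial dilutions, 0.10–100 µM. DMSO vehicle/negative control diluted from 0.5% v/v. Wells seeded with ~10⁵ cells from log-phase culture (OD₆₀₀ 0.6–0.8), held 16 h at 37 °C. MIC taken as the lowest concentration preventing growth by OD₆₀₀ turbidity. Minimum three independent experiments.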

[10] = system: Streptococcus pneumoniae; assay: Antibacterial activity against Streptococcus pneumoniae 6303 assessed as bacterial growth inhibition incubated for 16 hrs by CLSI based broth microdilution method; format: functional; how it was run: as §1
[11] = Metal chelating activity assessed as formation of phenazine-iron complex measured for 1 to 60 mins by UV-vis spectroscopy; details: time 1-60 min
How it was run: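 Compound from a 10 mM DMSO stock diluted in DMSO in a cuvette, alone or with ammonium iron(II) sulfate hexahydrate (10 mM aqueous stock). Spectra of the compound-only cuvette and the iron-containing cuvette are compared by UV-vis spectrometry to judge phenazine–iron(II) complex formation.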

[12] = Cytotoxicity against HEK293 cells incubated for 48 hrs by MTT assay; format: toxicity, cell-based; details: human
How it was run: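 HEK-293 cells (10⁴/well) in DMEM with 10% FBS, penicillin/streptomycin, settled overnight at 37 °C, 5% CO₂. Medium replaced with compound at 0.10–100 µM (2-fold steps); DMSO as negative control. After 48 h at 37 °C, MTT (5 mg/mL stock) added for 3 h. Formazan dissolved in DMSO, OD read at 570 nm. Eight replicates per treatment.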

[13] = system: Staphylococcus epidermidis; assay: Antibacterial activity against methicillin-resistant Staphylococcus epidermidis 35984 assessed as bacterial growth inhibition incubated for 16 hrs by CLSI based broth microdilution method; format: functional
How it was run: (§2)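 Broth microdilution per CLSI in LB, eleven two-fold serial dilutions spanning 0.10 to 100 µM. Inoculum ~10⁵ cells/well from fresh log-phase culture (OD₆₀₀ 0.6–0.8). MIC taken as lowest concentration preventing growth after 16 h at 37 °C, read by OD₆₀₀ turbidity. DMSO vehicle control, top 0.5% v/v. At least three independent experiments.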

[14] = system: Enterococcus; assay: Antibacterial activity against vancomycin-resistant Enterococcus 700221 assessed as bacterial growth inhibition incubated for 16 hrs by CLSI based broth microdilution method; format: functional
How it was run: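 Growth scored by OD₆₀₀ turbidity after 16 h at 37 °C; MIC is the lowest concentration preventing growth. DMSO vehicle control up to 0.5% v/v. Three or more independent experiments.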

[15] = system: Staphylococcus aureus; assay: Antibacterial activity against methicillin-resistant Staphylococcus aureus BAA-1707 assessed as bacterial growth inhibition incubated for 16 hrs by CLSI based broth microdilution method; format: functional; how it was run: as §2
[16] = system: Staphylococcus aureus; assay: Antibacterial activity against methicillin-resistant Staphylococcus aureus BAA-44 assessed as bacterial growth inhibition incubated for 16 hrs by CLSI based broth microdilution method; format: functional; how it was run: as §2
[17] = Hemolytic activity against red blood cells (unknown origin) at 200 uM; format: toxicity, cell-based, Erythrocyte; details: read-out: Activity
[18] = system: Enterococcus faecalis; assay: Antibacterial activity against Enterococcus faecalis OG1RF assessed as bacterial growth inhibition incubated for 16 hrs by CLSI based broth microdilution method; format: functional
How it was run: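 Broth microdilution per CLSI in brain-heart infusion: eleven 2-fold dilutions spanning 0.10–100 µM, with DMSO vehicle/negative control topping at 0.5% v/v. Inoculum ~10⁵ cells/well from log-phase culture (OD₆₀₀ 0.6–0.8). 37 °C, 16 h. MIC is the lowest concentration preventing growth, read as OD₆₀₀ turbidity. At least three independent experiments.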

[19] = system: Staphylococcus aureus; assay: Antibacterial activity against methicillin-resistant Staphylococcus aureus 1707 assessed as bacterial growth inhibition incubated for 16 hrs by CLSI based broth microdilution method; format: functional; how it was run: as §2
[20] = Lipophilicity, LogP of compound in octanol-water mixture incubated for 1 hr by UV-vis spectroscopy; format: physicochemical
How it was run: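 Shake-flask partition: compound in octanol (1% v/v DMSO) mixed with equal volume water, stirred vigorously, left 1 h at room temperature to separate. Octanol-phase concentration measured by UV-Vis at 370 or 380 nm against a serial-dilution standard curve. Water concentration obtained by mass balance; LogP = log10(Coct/Cw). Acetophenone as positive control. Three independent experiments.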

Row | Structure (SMILES) | MIC [1] [µM] | MIC [2] [µM] | MIC [3] [µM] | MIC [4] [µM] | MIC [5] [µM] | MIC [6] [µM] | MIC [7] [µM] | diameter of the inhibition zone (DIZ) [8] [cm2] | MIC [9] [µM] | MIC [10] [µM] | Activity [11] | CC50 at 48 h [12] [µM] | MIC [13] [µM] | MIC [14] [µM] | MIC [15] [µM] | MIC [16] [µM] | hemolysis at 200 µM [17] [%] | MIC [18] [µM] | MIC [19] [µM] | logP at 1 h [20]
1 | CN(C)[C@@H]1C(O)=C(C(N)=O)C(=O)[C@@]2(O)C(O)=C3C(=O)c4c(O)cccc4[C@@](C)(O)[C@H]3C[C@@H]12 [TETRACYCLINE] | 0.1 (≈ 0.0444 µg/mL) | 0.1 (≈ 0.0444 µg/mL) | 25 (≈ 11.1 µg/mL) | 0.15 (≈ 0.0667 µg/mL) | 0.1 (≈ 0.0444 µg/mL) | 0.15 (≈ 0.0667 µg/mL) | 0.1 (≈ 0.0444 µg/mL) | – | – | – | – | – | – | – | – | – | – | – | – | –
2 | O=[N+]([O-])c1ccc(CS(=O)(=O)Oc2c(Br)cc(Br)c3nc4c(C(F)(F)F)cc(C(F)(F)F)cc4nc23)cc1 | – | – | – | – | – | – | – | 2.57 | 0.15 (≈ 0.103 µg/mL) | 0.2 (≈ 0.138 µg/mL) | inactive | 2.9 | 0.78 (≈ 0.538 µg/mL) | 1.56 (≈ 1.08 µg/mL) | 1.56 (≈ 1.08 µg/mL) | 4.69 (≈ 3.23 µg/mL) | 10.4 | 0.78 (≈ 0.538 µg/mL) | 1.56 (≈ 1.08 µg/mL) | –
3 | NC[C@H]1O[C@H](O[C@H]2[C@H](O)[C@@H](O[C@H]3O[C@H](CO)[C@@H](O)[C@H](N)[C@H]3O)[C@H](N)C[C@@H]2N)[C@H](N)C[C@@H]1O [TOBRAMYCIN] | 6.25 (≈ 2.92 µg/mL) | > 100 | 1.56 (≈ 0.729 µg/mL) | 12.5 (≈ 5.84 µg/mL) | 6.25 (≈ 2.92 µg/mL) | 12.5 (≈ 5.84 µg/mL) | 6.25 (≈ 2.92 µg/mL) | – | – | – | – | – | – | – | – | – | – | – | – | –
4 | O=S(=O)(Cc1ccccc1)Oc1c(Br)cc(Br)c2nc3ccccc3nc12 | – | > 100 | > 100 | > 100 | > 100 | > 100 | – | 0 | > 100 | > 100 | inactive | > 100 | > 100 | > 100 | > 100 | > 100 | – | > 100 | > 100 | –
5 | CN[C@H](CC(C)C)C(=O)N[C@H]1C(=O)N[C@@H](CC(N)=O)C(=O)N[C@H]2C(=O)N[C@H]3C(=O)N[C@H](C(=O)N[C@H](C(=O)O)c4cc(O)cc(O)c4-c4cc3ccc4O)[C@H](O)c3ccc(c(Cl)c3)Oc3cc2cc(c3O[C@@H]2O[C@H](CO)[C@@H](O)[C@H](O)[C@H]2O[C@H]2C[C@](C)(N)[C@H](O)[C@H](C)O2)Oc2ccc(cc2Cl)[C@H]1O [VANCOMYCIN] | – | – | 0.59 (≈ 0.855 µg/mL) | – | – | – | – | – | 1.56 (≈ 2.26 µg/mL) | 0.59 (≈ 0.855 µg/mL) | – | – | 0.59 (≈ 0.855 µg/mL) | > 100 | – | 0.3 (≈ 0.435 µg/mL) | < 1 | 1.56 (≈ 2.26 µg/mL) | – | –
6 | Cc1cccc2nc3c(OS(=O)(=O)Cc4ccc([N+](=O)[O-])cc4)c(Br)c(Cl)c(Br)c3nc12 | 0.3 (≈ 0.18 µg/mL) | – | 2.35 (≈ 1.41 µg/mL) | 0.39 (≈ 0.235 µg/mL) | 0.59 (≈ 0.355 µg/mL) | 0.59 (≈ 0.355 µg/mL) | 0.3 (≈ 0.18 µg/mL) | 0.87 | 0.59 (≈ 0.355 µg/mL) | 0.15 (≈ 0.0902 µg/mL) | Active | 34.1 | 0.15 (≈ 0.0902 µg/mL) | 0.15 (≈ 0.0902 µg/mL) | 0.1 (≈ 0.0602 µg/mL) | 0.3 (≈ 0.18 µg/mL) | < 1 | 4.69 (≈ 2.82 µg/mL) | 0.1 (≈ 0.0602 µg/mL) | 3.11
7 | Oc1c(Br)cc(Br)c2nc3ccccc3nc12 | 1.56 (≈ 0.552 µg/mL) | – | – | – | – | – | 0.78 (≈ 0.276 µg/mL) | 5.08 | 2.35 (≈ 0.832 µg/mL) | 1.17 (≈ 0.414 µg/mL) | Active | – | – | – | – | – | < 1 | 18.8 (≈ 6.66 µg/mL) | – | 0.25
8 | COc1cccc(OC)c1C(=O)N[C@@H]1C(=O)N2[C@@H]1SC(C)(C)[C@@H]2C(=O)O [METHICILLIN] | > 100 | 37.5 (≈ 14.3 µg/mL) | 12.5 (≈ 4.76 µg/mL) | 37.5 (≈ 14.3 µg/mL) | 6.25 (≈ 2.38 µg/mL) | 25 (≈ 9.51 µg/mL) | 37.5 (≈ 14.3 µg/mL) | – | – | – | – | – | – | – | – | – | – | – | – | –

From ChEMBL document CHEMBL5329167, “Design, synthesis and evaluation of halogenated phenazine antibacterial prodrugs targeting nitroreductase enzymes for activation” (RSC Med Chem, 2023)
